We go through four compounds from PMC8914349 (Molecular cancer therapeutics, 2020).

In data set [1] the test system is canine MM cells (M1, M5, M2, M3, and Jones). Kind of data set: MTS viability assay, 72h, canine MM cell lines. It counts as cell-based. The following applies: canine MM cells in vitro, single agent. For orientation: Formazan colour is commonly taken as a measure of viable cells.
For a further data set, the system named is canine MM cell. The following applies: cited from earlier work.
In data set [2] the test system is human cutaneous melanoma cells (WM3311, WM2032, WM853–2 and WM858). Kind of data set: MTS viability assay, 72h, human cutaneous melanoma cell lines. The data set is classed as cell-based.
Data set [3] deals with Ras/MAPK and PI3K/Akt/mTOR signal transduction targets. The data set is classed as cell-based, canine. The following applies: for target inhibition in vitro (western blot): trametinib 10 nM, sapanisertib 40 nM, 4 and 24h, M1, M5 and Jones. In short, it runs like this:
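Cell lysates were immunoblotted for p-AKT, p-S6 and p-ERK (pathway activation) and for cyclin D1, cyclin B1, Bim, Bcl-xl, Mcl-1 and p-Bad.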
A general note: Immunoblotting shows a protein as a band on a membrane.

Data set [4] relates to M1-derived metastatic subline. Kind of data set: Tail vein injection metastasis study. It counts as in vivo, mice. Conditions: trametinib 5.0 mg/Kg daily, sapanisertib 2.0 mg/Kg three times a week, four-week treatment.
Data set [5] in a line: Single administration plasma pharmacokinetics in tumor-bearing mice. The following applies: mouse plasma. The data set is classed as in vivo. In short, it runs like this:
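Plasma and tumor were taken from two mice per group per timepoint over 2–48 h. Validated LC-MS/MS was used; sapanisertib was read by MRM m/z 310.2→268.1, calibrated 1–1000 ng/mL. Noncompartmental analysis for destructive sampling gave Cmax, T1/2 and AUC to last timepoint, with AUC error by Bailer's method.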

Data set [6] has as its system M1 or M5 canine MM subcutaneous xenografts. The following applies: oral 5.0 mg/Kg trametinib or 2.0 mg/Kg sapanisertib EOD for 3 weeks, single agents.
Data set [7] is described as follows: Preliminary dose range study in mice with canine M1 or M5 MM xenografts. It counts as in vivo. The following applies: daily 3.0 mg/Kg, oral.
A further data set relates to mTOR. The following applies: ATP-competitive mTOR selective inhibitor; ref https://adisinsight.springer.com/drugs/800030541; https://drugs.ncats.io/substance/JGH0DF1U03#activemoieties; cited from earlier work.
The subject of data set [8] is p-ERK, p-AKT, p-S6 and p-4E-BP1 in M1 or M5 canine MM xenografts. Kind of data set: Drug target modulation in vivo in tumor xenografts. The arrangement: species or system mice. Conditions: three consecutive days; for p-ERK level in tumors: sapanisertib 2.0 mg/Kg or trametinib 5.0 mg/Kg oral. In short, it runs like this: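 Female nu/nu athymic nude mice, 6–8 weeks old, received 1×10⁶ M1 or M5 cells s.c. in the flank and were randomized at 75–150 mm³ (five per group). […] Tumor lysates went to western blot and fixed sections to H&E plus p-ERK/p-S6 IHC.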

The format of data set [9] is in vivo, mice. The following applies: for Liver hepatocelluar vacuolation, numbers of animals / Renal tubules scattered isolated necrosis and regeneration, numbers of animals / Renal tubules zonal cortical degeneration/necrosis, numbers of animals / Spleen red and white pulp hypocellularity, numbers of animals / Spleen lymphocytolysis, numbers of animals / Spleen lymphoid and hematopoietic hyperplasia, numbers of animals / Bone marrow hypocellularity, numbers of animals: n = 5. The gist of the method:
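Non-tumor-bearing female nu/nu nude mice (n=5 per group) were dosed by oral gavage in 0.5% HPMC/0.2% Tween for 21 days. […] Bone marrow, kidney, spleen, liver and other organs were fixed for histopathology. Animals per lesion were counted and graded minimal/moderate/severe. Blood was taken into EDTA for complete counts before removal.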

The conditions of data set [10]: patients receiving the clinically approved dose of 2 mg trametinib; cited from earlier work.
The mark [11] stands for this setting: sapanisertib 2mg/kg daily, no lesion.
Setting [12] is: sapanisertib 2mg/kg daily, severity + minimal.
[13] abbreviates: sapanisertib 2mg/kg daily, severity ++ moderate.
[14] abbreviates: sapanisertib 2mg/kg daily, severity +++ severe.
Setting [15] is: sapanisertib 2mg/kg every other day, no lesion.
Setting [16] is: sapanisertib 2mg/kg every other day, severity + minimal.

Where two headings read alike, the source gives them in different places. Marks after values point to notes of the source that are not given here.

With `Nc1ccc(-c2ccc3ncc4ccc(=O)n(-c5cccc(C(F)(F)F)c5)c4c3c2)cn1` [Torin 2], the “cytotoxicity / sensitivity of cells” value in data set [1] is listed as “highly effective”.
With `Cn1c(=O)n(-c2ccc(C(C)(C)C#N)cc2)c2c3cc(-c4cnc5ccccc5c4)ccc3ncc21` [dactolisib], the “cytotoxicity” value in the data set with canine MM cell (canine MM cells) was “dose dependent cytotoxicity”.
Consider `CC(C)n1nc(-c2ccc3oc(N)nc3c2)c2c(N)ncnc21` [sapanisertib], for which, in [2] (Homo sapiens, WM2032, 72 h), the IC50 fell in the range of 10 to 100 nM. Further, in [3] (canine MM cells), the “cyclin expression (western blot)” value was “effective in reducing cyclin B1” and the “phosphorylation of Bad” value was “inhibited phosphorylation of Bad”. Further, the “reciprocal activation of ERK1/2” value in data set [3] (some cell lines) is given as “apparent reciprocal activation of ERK1/2”. Also, the “target inhibition in vitro (western blot)” value in data set [3] was “inhibited their respective Ras/MAPK and PI3K/Akt/mTOR signal transduction targets”. Also, in data set [4], the “intrathoracic metastatic tumor burden” value is given as “not as effective as trametinib in abating metastasis”. In data set [5], the “T1/2 in the presence of trametinib compared to sapanisertib alone” value was “approximately 50%” and the “change in sapanisertib PK in the presence of trametinib” value is on record as “no significant change”. Besides, in data set [6], the tolerability entry is given as “tolerated with some varying body weight fluctuation” and the tumor growth entry is “inhibited compared to vehicle-treated controls initially, but progression became evident over time”. The tolerability result in data set [7] is listed as “not well tolerated”. Moreover, the “selectivity for PI3K” value with mTOR was more than 100 fold. The “p-ERK level in tumors” value in data set [8] is on record as “increased p-ERK level”. The “p-AKT, p-S6 and p-4EBP-1 levels in tumors” value in data set [8] (sapanisertib 2.0 mg/Kg oral) was “reduced p-AKT as well as downstream effectors p-S6 and p-4EBP-1 levels”. For the same compound, the tolerability entry in data set [9] (2.0 mg/Kg alone EOD) was “well tolerated”. Moreover, in data set [9] (sapanisertib 2.0 mg/Kg daily), the “white blood cell counts finding” value is recorded as “lymphopenia”. In data set [9] (setting [11]), the “Liver hepatocelluar vacuolation, numbers of animals” value (shortened to “Liver hepatocelluar vacuolation”) worked out at 2; the “Renal tubules scattered isolated necrosis and regeneration, numbers of animals” value was found to be 5; the “Renal tubules zonal cortical degeneration/necrosis, numbers of animals” value was found to be 1; the “Spleen red and white pulp hypocellularity, numbers of animals” value is on record as 1. For the same compound, in data set [9] (setting [12]), the “Liver hepatocelluar vacuolation” value is given as 1; the “Renal tubules zonal cortical degeneration/necrosis, numbers of animals” value worked out at 1; the “Spleen lymphocytolysis, numbers of animals” value (shortened to “Spleen lymphocytolysis”) came out at 5; the “Spleen lymphoid and hematopoietic hyperplasia, numbers of animals” value was found to be 2. Also, the “Spleen red and white pulp hypocellularity, numbers of animals” value in data set [9] (setting [12]) was determined as 2. For the same compound, in data set [9] (setting [13]), the “Bone marrow hypocellularity, numbers of animals” value (“Bone marrow hypocellularity” below) is on record as 3 ^†; the “Liver hepatocelluar vacuolation” value is given as 1; the “Renal tubules zonal cortical degeneration/necrosis, numbers of animals” value was found to be 3; the “Spleen red and white pulp hypocellularity, numbers of animals” value worked out at 2. Besides, in data set [9] (setting [14]), the “Bone marrow hypocellularity” value is 2 and the “Liver hepatocelluar vacuolation” value stood at 1. In addition, in [9] (setting [15]), the “Bone marrow hypocellularity” value was found to be 5; the “Liver hepatocelluar vacuolation” value came out at 5; the “Renal tubules scattered isolated necrosis and regeneration, numbers of animals” value was 1; the “Renal tubules zonal cortical degeneration/necrosis, numbers of animals” value stood at 5. In [9] (setting [15]), the “Spleen lymphocytolysis” value is on record as 2; the “Spleen lymphoid and hematopoietic hyperplasia, numbers of animals” value is given as 2; the “Spleen red and white pulp hypocellularity, numbers of animals” value is listed as 5. In [9] (setting [16]), the “Renal tubules scattered isolated necrosis and regeneration, numbers of animals” value came out at 4; the “Spleen lymphocytolysis” value is listed as 3; the “Spleen lymphoid and hematopoietic hyperplasia, numbers of animals” value is 3.
On to `CC(=O)Nc1cccc(-n2c(=O)n(C3CC3)c(=O)c3c(Nc4ccc(I)cc4F)n(C)c(=O)c(C)c32)c1` [trametinib], for which the “sensitivity of cells” value in data set [2] (human cutaneous melanoma cells, regardless of Ras and NF1 mutation status) is given as “sensitive”. In data set [10], the area under the curve (AUC) was 248 ng·h/mL and the maximum concentration (Cmax) was 8.03 ng/mL. In addition, in data set [3] (canine MM cells), the Bcl-xl levels entry is given as “reduced Bcl-xl levels”; the “cyclin expression (western blot)” value is “reduced the expression of cyclins D1 and B1”. In addition, the “target inhibition in vitro (western blot)” value in data set [3] is “inhibited their respective Ras/MAPK and PI3K/Akt/mTOR signal transduction targets”. In the data set on canine MM cell (read-out: IC50, inhibiting canine MM cell growth in vitro), the IC50 is approximately 10 nM. For the same compound, in data set [1], the “cytotoxicity / sensitivity of cells” value is “sensitive”. In addition, in data set [4], the “intrathoracic metastatic tumor burden” value is “significantly less metastatic tumor burdens in the thorax compared to control vehicle-treated mice”. Further, the tumor growth result in data set [6] is “inhibited compared to vehicle-treated controls initially, but progression became evident over time”. The “p-ERK level in tumors” value in [8] is “less compared to vehicle-only treated mice”.

A word on the IC50: it is the concentration that gives 50% inhibition. In general, AUC refers to the area under the concentration-time curve, a measure of exposure. As usually defined, the Cmax is the maximum level reached in the sampled fluid or tissue.
